Measured values: ChEMBL document CHEMBL1909541, “Hantzsch reaction: synthesis and characterization of some new 1,4-dihydropyridine derivatives as potent antimicrobial and antioxidant agents” (Eur J Med Chem, 2011)

Experiments:
Candida albicans [1] = test: Antifungal activity against Candida albicans MTCC 3017 at 1 mg/mL after 72 hrs by agar-well diffusion method; assay type: functional; conditions: MTCC 3017, 72 h, read-out: DIZ
Method in brief: (§1)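 Fungal spore suspensions made in normal saline were spread onto agar adjusted to pH 5.7, then dried 1 h at 37 °C. Wells were cut and loaded with test compounds in DMSO at different concentrations, with a DMSO control. Plates run in triplicate at 25 °C for 72 h. Read-out was inhibition zone diameter.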

[2] = Antifungal activity against Chrysosporium keratinophilum MTCC 2827 at 0.25 mg/mL after 72 hrs by agar-well diffusion method; assay type: functional; method in brief: as §1
[3] = tested on: Radical scavenging activity; test: Antioxidant activity assessed as DPPH free radical scavenging activity at 100 uM after 30 mins; assay type: functional
Method in brief: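 Sample brought to 1 mL with MeOH and mixed with 3 mL fresh 0.1 mM DPPH. Kept 30 min in the dark, then absorbance read at 517 nm. A DPPH control without sample was included. Scavenging (%) = [(Abs control − Abs sample)/Abs control] × 100.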

Escherichia coli [4] = test: Antibacterial activity against Escherichia coli ATCC 25922 at 0.25 mg/mL after 24 hrs by agar-well diffusion method; assay type: functional; conditions: ATCC 25922, 24 h, read-out: IZ
Method in brief: (§2)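 Well diffusion on Mueller-Hinton agar seeded with 24 h old cultures. Test compounds dissolved in DMSO at 1, 0.5 and 0.25 mg/mL. 6 mm wells were punched with a sterile cork borer, test solutions added, and plates incubated 24 h at 37 °C.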

Mus musculus [5] = test: Acute toxicity in Swiss albino mouse assessed as mortality at >2000 mg/kg, po in single dose measured up to 24 hrs; assay type: organism-based; conditions: in vivo
Method in brief: (§3)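 Single oral dose per OECD acute oral toxicity guidelines, 250 to 3000 mg/kg, given as a fine suspension in double distilled water with Tween 80. Toxic symptoms and behavioral changes observed continuously for 4 h, then at 8, 12 and 24 h; deaths recorded.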

Candida albicans [6] = test: Antifungal activity against Candida albicans MTCC 3017 at 0.5 mg/mL after 72 hrs by agar-well diffusion method; assay type: functional; conditions: MTCC 3017, 72 h, read-out: DIZ; method in brief: as §1
[7] = Antifungal activity against Chrysosporium keratinophilum MTCC 2827 at 1 mg/mL after 72 hrs by agar-well diffusion method; assay type: functional; method in brief: as §1
Escherichia coli [8] = test: Antibacterial activity against Escherichia coli ATCC 25922 at 1 mg/mL after 24 hrs by agar-well diffusion method; assay type: functional; conditions: ATCC 25922, 24 h, read-out: IZ; method in brief: as §2
Aspergillus flavus [9] = test: Antifungal activity against Aspergillus flavus MTCC 3306 at 1 mg/mL after 72 hrs by agar-well diffusion method; assay type: functional; conditions: MTCC 3306, 72 h, read-out: DIZ; method in brief: as §1
Staphylococcus aureus [10] = test: Antibacterial activity against Staphylococcus aureus ATCC 25923 at 0.5 mg/mL after 24 hrs by agar-well diffusion method; assay type: functional; conditions: ATCC 25923, 24 h, read-out: IZ; method in brief: as §2
Aspergillus flavus [11] = test: Antifungal activity against Aspergillus flavus MTCC 3306 at 0.25 mg/mL after 72 hrs by agar-well diffusion method; assay type: functional; conditions: MTCC 3306, 72 h, read-out: DIZ; method in brief: as §1
Staphylococcus aureus [12] = test: Antibacterial activity against Staphylococcus aureus ATCC 25923 at 1 mg/mL after 24 hrs by agar-well diffusion method; assay type: functional; conditions: ATCC 25923, 24 h, read-out: IZ; method in brief: as §2
Pseudomonas aeruginosa [13] = test: Antibacterial activity against Pseudomonas aeruginosa ATCC 27853 at 0.5 mg/mL after 24 hrs by agar-well diffusion method; assay type: functional; conditions: ATCC 27853, 24 h, read-out: IZ; method in brief: as §2
Pseudomonas aeruginosa [14] = test: Antibacterial activity against Pseudomonas aeruginosa ATCC 27853 at 1 mg/mL after 24 hrs by agar-well diffusion method; assay type: functional; conditions: ATCC 27853, 24 h, read-out: IZ; method in brief: as §2
Candida albicans [15] = test: Antifungal activity against Candida albicans MTCC 3017 at 0.25 mg/mL after 72 hrs by agar-well diffusion method; assay type: functional; conditions: MTCC 3017, 72 h, read-out: DIZ; method in brief: as §1
Staphylococcus aureus [16] = test: Antibacterial activity against Staphylococcus aureus ATCC 25923 at 0.25 mg/mL after 24 hrs by agar-well diffusion method; assay type: functional; conditions: ATCC 25923, 24 h, read-out: IZ; method in brief: as §2
Mus musculus [17] = test: Acute toxicity in Swiss albino mouse assessed as behavioral changes at >2000 mg/kg, po in single dose measured up to 24 hrs; assay type: organism-based; conditions: in vivo; method in brief: as §3
Aspergillus flavus [18] = test: Antifungal activity against Aspergillus flavus MTCC 3306 at 0.5 mg/mL after 72 hrs by agar-well diffusion method; assay type: functional; conditions: MTCC 3306, 72 h, read-out: DIZ; method in brief: as §1
Escherichia coli [19] = test: Antibacterial activity against Escherichia coli ATCC 25922 at 0.5 mg/mL after 24 hrs by agar-well diffusion method; assay type: functional; conditions: ATCC 25922, 24 h, read-out: IZ; method in brief: as §2
Pseudomonas aeruginosa [20] = test: Antibacterial activity against Pseudomonas aeruginosa ATCC 27853 at 0.25 mg/mL after 24 hrs by agar-well diffusion method; assay type: functional; conditions: ATCC 27853, 24 h, read-out: IZ; method in brief: as §2
[21] = Antifungal activity against Chrysosporium keratinophilum MTCC 2827 at 0.5 mg/mL after 72 hrs by agar-well diffusion method; assay type: functional; method in brief: as §1
Mus musculus [22] = test: Acute toxicity in Swiss albino mouse assessed as mortality up to 3000 mg/kg, po in single dose measured up to 24 hrs; assay type: organism-based; design: dose 3000 mg/kg, route oral; conditions: in vivo; method in brief: as §3
Mus musculus [23] = test: Acute toxicity in Swiss albino mouse assessed as behavioral changes up to 3000 mg/kg, po in single dose measured up to 24 hrs; assay type: organism-based; design: dose 3000 mg/kg, route oral; conditions: in vivo; method in brief: as §3

Row | Structure (SMILES) | zone of inhibition at 1000 µg/mL (Candida albicans [1]) [mm] | inhibition zone (IZ) [2] [mm] | Activity [3] [%] | zone of inhibition at 250 µg/mL (Escherichia coli [4]) [mm] | zone of inhibition at 500 µg/mL (Candida albicans [6]) [mm] | inhibition zone (IZ) [7] [mm] | zone of inhibition at 1000 µg/mL (Escherichia coli [8]) [mm] | zone of inhibition at 1000 µg/mL (Aspergillus flavus [9]) [mm] | zone of inhibition at 500 µg/mL (Staphylococcus aureus [10]) [mm] | zone of inhibition at 250 µg/mL (Aspergillus flavus [11]) [mm] | zone of inhibition at 1000 µg/mL (Staphylococcus aureus [12]) [mm] | zone of inhibition at 500 µg/mL (Pseudomonas aeruginosa [13]) [mm] | zone of inhibition at 1000 µg/mL (Pseudomonas aeruginosa [14]) [mm] | zone of inhibition at 250 µg/mL (Candida albicans [15]) [mm] | zone of inhibition at 250 µg/mL (Staphylococcus aureus [16]) [mm] | zone of inhibition at 500 µg/mL (Aspergillus flavus [18]) [mm] | zone of inhibition at 500 µg/mL (Escherichia coli [19]) [mm] | zone of inhibition at 250 µg/mL (Pseudomonas aeruginosa [20]) [mm] | inhibition zone (IZ) [21] [mm] | Activity (Mus musculus [22]) | further results
1 | CCOC(=O)C1=C(C)NC(C)=C(C(=O)OCC)C1c1c[nH]nc1-c1ccc(Cl)cc1 | 4 | 0 | 62.3 | 10 | 2 | 3 | 17 | 2 | 10 | 0 | 15 | 13 | 16 | 0 | 8 | 0 | 12 | 10 | 0 | – | Activity (Mus musculus [5]): Toxic; Activity (Mus musculus [17]): Toxic
2 | CCOC(=O)C1=C(C)NC(C)=C(C(=O)OCC)C1c1c[nH]nc1-c1ccc(SC)cc1 | 0 | 0 | 61.1 | 9 | 0 | 0 | 17 | 0 | 12 | 0 | 16 | 11 | 14 | 0 | 10 | 0 | 12 | 8 | 0 | Non-toxic | Activity (Mus musculus [23]): Non-toxic
3 | CCOC(=O)C1=C(C)NC(C)=C(C(=O)OCC)C1c1c[nH]nc1-c1ccc(-c2ccccc2)cc1 | 6 | 0 | 65.3 | 7 | 4 | 3 | 13 | 5 | 12 | 1 | 16 | 13 | 17 | 2 | 10 | 2 | 10 | 11 | 0 | Non-toxic | Activity (Mus musculus [23]): Non-toxic
